Results reported in publication PMC6863163 (Journal of neuro-oncology, 2019).
“And” between values parts separate entries of the source, which are not always exact repeats. Equal values may be shown once. Read-outs that look alike come from different tables or passages of the source.

Columns and labels:
[1] = test system: recurrent Rb-positive GBM; conditions: 22 patients, 125 mg/day, 21-days-on, 7-days-off; cited from earlier work
GBM cell proliferation = conditions: 7 days before surgery, 4 matched samples; ref Taylor et al. 34; cited from earlier work
recurrent GBM [2] = conditions: three of 17 patients with recurrent GBM; 150 mg or 200 mg twice daily; cited from earlier work
[3] = Safety monitoring, adverse events graded by NCI CTCAE version 4.0; format: in vivo, human; conditions: for Cough / Creatinine increased / Edema, limbs / Gait disturbance / Generalized muscle weakness / Hyperglycemia / Musculoskeletal and connective tissue disorder—other: muscle pain / Nausea / Peripheral sensory neuropathy / Psychosis / Insomnia: count, prior to surgery and during treatment phase
In short: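 Participants with recurrent GBM took oral ribociclib, 600 mg once daily, for 8–21 days before resection. Rb-positive cases then continued on 21 days on and 7 days off per 28-day cycle. Throughout treatment, staff monitored complete blood counts, blood chemistry, 12-lead ECG, vital signs, Karnofsky status and physical exam. Adverse events were graded by NCI CTCAE v4.0 and assessed for expectedness and drug attribution.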

Rb phosphorylation [4] = conditions: cultured cells, in vitro; cited from earlier work
recurrent GBM [5] = test: Disease progression; format: in vivo, human; conditions: for PFS from start of Ribociclib: 600 mg/day, 21-days-on, 7-days-off after surgery; for OS from second surgery: other regimens off-study after progression
In short: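 Patients with Rb-positive recurrent tumors continued oral ribociclib, 600 mg/day, 21 days on and 7 days off per 28-day cycle, until progression or unacceptable toxicity. Follow-up MRI, including perfusion and diffusion-weighted images, was done after every two cycles. Progression was judged by the Response Assessment in Neuro-Oncology (RANO) criteria.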

Rb phosphorylation [6] = conditions: 900 mg/day for 5 days before surgery, 12 patients; ref Tien et al. 37; cited from earlier work
cell proliferation = conditions: 900 mg/day for 5 days before surgery, 12 patients; ref Tien et al. 37; cited from earlier work
RbS807/811 = test: Immunohistochemistry for phospho-Rb in paired tumor specimens; format: in vivo, human
cell growth = conditions: suppression of cell growth in vitro; no reference given; cited from earlier work
[7] = format: in vitro ADME, human
In short: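 Plasma and tumor homogenate came from patients dosed at ribociclib 600 mg/day for 8–21 days. Samples were collected 4–8 h after the last pre-surgical dose. Fraction unbound was determined by equilibrium dialysis across a 5-kDa cutoff regenerated cellulose membrane.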

[8] = cited from earlier work
[9] = format: in vivo, human
In short: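 Patients took oral ribociclib, 600 mg/day, for 8–21 days, with the last dose 4–8 h before surgery. Baseline blood was drawn before treatment and again within 1 h before surgery, then split into plasma and buffy coat. CSF was collected during surgery when feasible. Tumor core and infiltrating regions were located by stealth MRI and frozen. Total drug was measured by validated LC–MS/MS. Unbound drug equals fraction unbound × total.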

[10] = enhancing tumor, subject RIBO-001, mean of specimens
[11] = enhancing tumor, subject RIBO-003, mean of specimens
[12] = mean across all specimens, 600 mg QD 8–21 days
[13] = mean ± SD, all tumor specimens of three subjects
[14] = mean ± SD, assuming tumor tissue density of 1.04 g/mL
[15] = non-enhancing tumor, subject RIBO-001, mean of specimens
[16] = tumor core, subject RIBO-002, mean of specimens
[17] = tumor core, subject RIBO-003, mean of specimens

SMILES: CC(=O)c1c(C)c2cnc(Nc3ccc(N4CCNCC4)cn3)nc2n(C2CCCC2)c1=O [palbociclib]
- Median PFS [1]: 5.1 weeks
- OS [1]: 15.4 weeks
- Change in GBM cell proliferation by Ki-67 IHC (GBM cell proliferation): did not produce significant changes
- Tumor drug concentrations vs pharmacologically active level (GBM cell proliferation): exceeded those felt to be pharmacologically active

SMILES: CCN1CCN(Cc2ccc(Nc3ncc(F)c(-c4cc(F)c5nc(C)n(C(C)C)c5c4)n3)nc2)CC1 [abemaciclib]
- Best response: duration of stable disease (recurrent GBM [2]): ≥ 24 weeks

SMILES: CN(C)C(=O)c1cc2cnc(Nc3ccc(N4CCNCC4)cn3)nc2n1C1CCCC1 [ribociclib]
- Grade of all observed adverse events ([3]; CTCAE v4.0, three participants, 600 mg/day): ≤ 2 grade
- Cough ([3]; Grade 1): 1
- Creatinine increased ([3]; Grade 1): 0
- Edema, limbs ([3]; Grade 1): 1
- Gait disturbance ([3]; Grade 1): 0
- Generalized muscle weakness ([3]; Grade 1): 0
- Hyperglycemia ([3]; Grade 1): 0
- Musculoskeletal and connective tissue disorder—other: muscle pain ([3]; Grade 1): 1
- Nausea ([3]; Grade 1): 1
- Peripheral sensory neuropathy ([3]; Grade 1): 1
- Psychosis ([3]; Grade 1): 1
- Creatinine increased ([3]; Grade 2): 1
- Edema, limbs ([3]; Grade 2): 0
- Gait disturbance ([3]; Grade 2): 1
- Generalized muscle weakness ([3]; Grade 2): 1
- Hyperglycemia ([3]; Grade 2): 1
- Insomnia ([3]; Grade 2): 1
- Musculoskeletal and connective tissue disorder—other: muscle pain ([3]; Grade 2): 0
- Nausea ([3]; Grade 2): 0
- Peripheral sensory neuropathy ([3]; Grade 2): 0
- Cough ([3]; Total): 1
- Creatinine increased ([3]; Total): 1
- Edema, limbs ([3]; Total): 1
- Gait disturbance ([3]; Total): 1
- Generalized muscle weakness ([3]; Total): 1
- Hyperglycemia ([3]; Total): 1
- Insomnia ([3]; Total): 1
- Musculoskeletal and connective tissue disorder—other: muscle pain ([3]; Total): 1
- Nausea ([3]; Total): 1
- Peripheral sensory neuropathy ([3]; Total): 1
- Psychosis ([3]; Total): 1
- Serious adverse events ([3]; three participants, 600 mg/day): No participants experienced serious adverse events
- Withdrawal from the study due to adverse events ([3]; three participants, 600 mg/day): No participants withdrew
- Ribociclib (total drug) sufficient to suppress Rb phosphorylation (Rb phosphorylation [4]): 200 nM
- Disease progression (recurrent GBM [5]; all three participants, ribociclib monotherapy): all experienced early disease progression
- PFS from start of Ribociclib (recurrent GBM [5]; participant 001): 2 months
- OS from second surgery (recurrent GBM [5]; participant 001): 10 months
- PFS from start of Ribociclib (recurrent GBM [5]; participant 002): 5 months
- OS from second surgery (recurrent GBM [5]; participant 002): 19 months
- PFS from start of Ribociclib (recurrent GBM [5]; participant 003): 2 months
- OS from second surgery (recurrent GBM [5]; participant 003): 12 months
- Change in Rb phosphorylation, archived vs post-ribociclib tumor (Rb phosphorylation [6]): significant decrease
- Change in cell proliferation, archived vs post-ribociclib tumor (cell proliferation): significant decrease
- Inhibition of tumor tissue CDK4/6 activity (phospho-Rb IHC) or cell proliferation (Ki-67 IHC) (RbS807/811; 600 mg/day monotherapy, archived vs post-ribociclib tumor tissue): did not consistently inhibit
- Proportion of phospho-Rb-positive tumor cells and phospho-Rb histoscores, ribociclib-treated vs. baseline tumors (RbS807/811; 8–21 days of ribociclib 600 mg/day, three subjects, Fig. S1A): Two of the three subjects showed a decrease
- GI50 (cell growth): 276 nM
- Fraction unbound ([7]; enhancing tumor specimens, subject RIBO-001): 3.9%
- Fraction unbound ([7]; enhancing tumor specimens, subject RIBO-002): 6.4% and 5.8% and 5.4%
- Fraction unbound ([7]; enhancing tumor specimens, subject RIBO-003): 4.1% and 4.3%
- Fraction unbound ([7]; human, plasma, Fraction unbound, subject RIBO-001): 0.102
- Fraction unbound ([7]; human, plasma, Fraction unbound, subject RIBO-002): 0.119
- Fraction unbound ([7]; human, plasma, Fraction unbound, subject RIBO-003): 0.09
- Fraction unbound ([7]; non-enhancing tumor specimens, subject RIBO-001): 4.2%
- Fraction unbound ([7]; tumor core specimens, subject RIBO-003): 6.3%
- Mean unbound ribociclib fraction in plasma ([8]; CV = 17.6%): 12.7%
- Mean unbound ribociclib fraction in tumor tissues ([8]; CV = 23%): 4.6%
- Mean unbound ribociclib concentration in CSF ([9]; 600 mg QD 8–21 days, one CSF sample): 0.632 µM and 0.63 µM
- Ribociclib CSF concentration relative to the IC50 for inhibition of CDK4/6 ([9]; CSF): > fivefold
- Total ribociclib (CSF ribociclib concentration) ([9]; CSF collected during surgery, subject RIBO-003, 600 mg QD, 14 days): 0.63 µM
- Total drug tumor (mean concentration) [9, 10]: 17.97 nmol/g
- Unbound drug tumor (mean concentration) [9, 10]: 0.79 nmol/g
- Total drug tumor (mean concentration) ([9]; enhancing tumor, subject RIBO-002, mean of specimens): 24.73 nmol/g
- Total drug tumor (mean concentration) [9, 11]: 29.99 nmol/g
- Unbound drug tumor (mean concentration) [9, 11]: 1.29 nmol/g
- Kp ([9]; human, CSF / unbound plasma, oral, 600 mg/day, CSF/unbound plasma concentration ratio, one patient, 0.63/0.49): 1.29
- Mean unbound ribociclib concentration in MRI-enhancing tumor [9, 12]: 1.242 nmol/g
- Mean unbound ribociclib concentration in MRI-non-enhancing tumor [9, 12]: 0.484 nmol/g and 0.48 nmol/g
- Mean unbound ribociclib concentration in tumor core [9, 12]: 1.526 nmol/g
- Mean concentration of unbound ribociclib in MRI-enhancing tumor or core ([9]; mean across all subjects, reported herein, 600 mg/day): 1.33 nmol/g
- Mean unbound ribociclib concentration in plasma ([9]; mean across participants, 600 mg QD 8–21 days): 0.337 µM
- Tumor tissue concentration of total ribociclib [9, 13]: 23.42 ± 10.79 nmol/g
- Tumor tissue concentration of unbound ribociclib [9, 13]: 1.24 ± 0.64 nmol/g
- Tumor tissue concentration of total ribociclib [9, 14]: 24.36 ± 11.22 µM
- Unbound ribociclib intra-tumor drug concentration [9, 14]: 1.29 ± 0.67 µM
- Unbound concentration in non-enhancing tumor relative to the IC50 for inhibition of CDK4/6 ([9]; non-enhancing tumor): > fivefold
- Total drug tumor (mean concentration) [9, 15]: 8.86 nmol/g
- Unbound drug tumor (mean concentration) [9, 15]: 0.48 nmol/g
- Total ribociclib ([9]; plasma, day of surgery, subject RIBO-001, 600 mg QD, 8 days before surgery): 3.65 µM
- Total ribociclib ([9]; plasma, day of surgery, subject RIBO-002, 600 mg QD, 12 days before surgery): 1.26 µM
- Total ribociclib ([9]; plasma, day of surgery, subject RIBO-003, 600 mg QD, 14 days before surgery): 5.44 µM
- Total ribociclib ([9]; tumor core specimen, subject RIBO-001, 600 mg QD, 8 days, 4–8 h after last dose): 16.30 nmol/g
- Total drug tumor (mean concentration) ([9]; tumor core, subject RIBO-001): 16.30 nmol/g
- Unbound drug tumor (mean concentration) ([9]; tumor core, subject RIBO-001): 0.82 nmol/g
- Total drug tumor (mean concentration) [9, 16]: 33.03 nmol/g
- Unbound drug tumor (mean concentration) [9, 16]: 2.11 nmol/g
- Total drug tumor (mean concentration) [9, 17]: 21.65 nmol/g
- Unbound drug tumor (mean concentration) [9, 17]: 1.30 nmol/g
